Reference: ChEMBL document CHEMBL3407343, “Functionalized tetrahydro-1H-pyrido[4,3-b]indoles: a novel chemotype with Sirtuin 2 inhibitory activity” (Eur J Med Chem, 2015)
Values after ≈ are worked out from the molar mass of the structure shown. Active and inactive are the calls of the source. The calls are words filed in the database; no cut-off is given here.

What was measured:
[1] = target: T1, NAD-dependent protein deacetylase sirtuin-1 (Homo sapiens) (UniProt Q96EB6); experiment: Inhibition of human recombinant SIRT1 assessed as deacetylation of N-acetyl lysine residue in p53 (317 to 320) at 10 uM after 30 mins by luciferase-mediated luminescence assay relative to control
T1 sequence (whole entry): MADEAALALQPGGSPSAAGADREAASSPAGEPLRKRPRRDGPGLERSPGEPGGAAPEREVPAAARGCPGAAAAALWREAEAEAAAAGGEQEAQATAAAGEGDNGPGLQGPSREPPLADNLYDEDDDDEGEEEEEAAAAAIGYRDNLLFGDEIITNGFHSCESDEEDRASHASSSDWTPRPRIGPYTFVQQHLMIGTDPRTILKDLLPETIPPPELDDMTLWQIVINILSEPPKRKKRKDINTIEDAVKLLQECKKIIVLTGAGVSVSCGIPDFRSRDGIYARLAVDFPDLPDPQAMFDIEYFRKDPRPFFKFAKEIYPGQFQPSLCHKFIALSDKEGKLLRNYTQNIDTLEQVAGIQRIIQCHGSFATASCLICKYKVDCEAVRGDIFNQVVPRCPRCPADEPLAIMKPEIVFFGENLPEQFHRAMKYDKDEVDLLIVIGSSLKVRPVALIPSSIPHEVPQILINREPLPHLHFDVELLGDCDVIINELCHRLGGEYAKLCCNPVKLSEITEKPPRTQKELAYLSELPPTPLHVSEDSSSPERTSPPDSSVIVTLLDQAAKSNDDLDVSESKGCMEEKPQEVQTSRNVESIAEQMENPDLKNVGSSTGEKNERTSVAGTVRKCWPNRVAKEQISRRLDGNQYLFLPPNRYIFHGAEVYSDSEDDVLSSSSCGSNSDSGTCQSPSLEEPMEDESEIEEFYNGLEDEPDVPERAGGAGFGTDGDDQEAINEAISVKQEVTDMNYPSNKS
How it was run: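 Recombinant human SIRT1 at 0.1 unit/well, with the enzyme amount chosen from the mid-linear range of a signal-to-noise titration, in Sirt-Glo buffer. Serially diluted inhibitor in DMSO covers a 10^3-fold range, with 2.5% DMSO final. The single-point screen is at a fixed 10 µM. Enzyme and inhibitor were agitated 30 min at 25 °C, then Sirt-Glo reagent added and shaken another 30 min at 25 °C before luminescence was read. Activity is % of the enzyme-only control after blank subtraction. IC50 comes from a sigmoidal fit of % activity against log concentration, run in triplicate across ≥2 independent experiments.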

[2] = target: T2, NAD-dependent protein deacetylase sirtuin-1 (Homo sapiens, UniProt Q96EB6); experiment: Inhibition of human recombinant SIRT1 assessed as deacetylation of N-acetyl lysine residue in p53 (317 to 320) after 30 mins by luciferase-mediated luminescence assay
T2 sequence (Q96EB6 whole entry): T1 sequence (whole entry)

[3] = target: T3, NAD-dependent protein deacetylase sirtuin-2 (Homo sapiens, UniProt Q8IXJ6); experiment: Inhibition of human recombinant SIRT2 assessed as deacetylation of N-acetyl lysine residue in p53 (317 to 320) after 30 mins by luciferase-mediated luminescence assay
T3 sequence (Q8IXJ6 whole entry): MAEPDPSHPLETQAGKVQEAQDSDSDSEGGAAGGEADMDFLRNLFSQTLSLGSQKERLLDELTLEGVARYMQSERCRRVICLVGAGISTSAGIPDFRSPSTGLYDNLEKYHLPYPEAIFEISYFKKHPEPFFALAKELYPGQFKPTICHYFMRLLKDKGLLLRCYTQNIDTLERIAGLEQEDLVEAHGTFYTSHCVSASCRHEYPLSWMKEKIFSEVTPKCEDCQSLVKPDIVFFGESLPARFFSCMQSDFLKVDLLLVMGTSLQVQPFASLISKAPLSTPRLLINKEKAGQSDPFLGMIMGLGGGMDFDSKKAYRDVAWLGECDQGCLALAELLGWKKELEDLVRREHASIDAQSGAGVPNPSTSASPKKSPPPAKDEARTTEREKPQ

[4] = species on record: Homo sapiens; experiment: Selectivity ratio of IC50 for human recombinant SIRT1 to IC50 for human recombinant SIRT2
[5] = Self-aggregation of the compound in PBS assessed as derived light scattering count rate at 10 uM at pH 7.4 (reference value: 15.5 +/- 0.4 kilocount/sec); assay type: physicochemical; conditions: buffer, pH 7.4, 10 µM
[6] = Self-aggregation of the compound in PBS assessed as derived light scattering count rate at 1 uM at pH 7.4 (reference value: 15.5 +/- 0.4 kilocount/sec); assay type: physicochemical; conditions: buffer, pH 7.4, 1 µM
[7] = species on record: Homo sapiens; experiment: Inhibition of protease (unknown origin) using deacetylated peptide as substrate assessed as luminescence at 10 uM after 30 mins relative to control; design: scale not given: the % may be the effect or the level left
How it was run: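 Counter-screen without sirtuin: compound from DMSO stock diluted in Sirt-Glo buffer, then Sirt-Glo reagent added carrying non-acetylated control peptide. DMSO was 2.5% v/v. Mixed by shaking 30 min at 25 °C, then luminescence read. Result is % of control (peptide plus reagent in vehicle) after subtracting the vehicle-only blank.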

[8] = Cytotoxicity against human IMR90 cells assessed as cell viability after 72 hrs by MTS assay; assay type: cell-based; conditions: IMR-90, 72 h
[9] = Solubility of the compound in phosphate buffer at pH 7.4 at 25 degC by turbimetric method; assay type: physicochemical
How it was run: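 Turbidimetric solubility. Compound from DMSO stock was added to phosphate buffer pH 7.4 at 1–50 µM final, with 1% v/v DMSO. Plate shaken 30 min at 25 °C and absorbance read at 620 nm. Solubility is assigned to the concentration range where absorbance rises two-fold or more, from 3 separate determinations.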

[10] = Self-aggregation of the compound in PBS assessed as derived light scattering count rate at 250 uM at pH 7.4 (reference value: 15.5 +/- 0.4 kilocount/sec); assay type: physicochemical; conditions: buffer, pH 7.4, 250 µM
[11] = Self-aggregation activity of the compound in PBS assessed as derived light scattering count rate at 25 uM at pH 7.4 (reference value: 15.5 +/- 0.4 kilocount/sec); assay type: physicochemical; conditions: buffer, pH 7.4, 25 µM

inhibition [1]	IC50 [2] [µM]	IC50 [3] [µM]	Activity [5] [kC/sec]	Activity [6] [kC/sec]	Activity [7] [%]	Structure (SMILES)	other results
inactive						CCCCCCCCn1c2c(c3cc(-c4cccc(C)c4)ccc31)CN(Cc1ccc(O)cc1)CC2	
inactive						CCCCCCCCn1c2c(c3cc(-c4ccnc(F)c4)ccc31)CN(C(N)=O)CC2	
inactive						CCCCCCCCn1c2c(c3cc(-c4cnc(N)nc4)ccc31)CN(CCO)CC2	
5.1%	20	10.1				CCCCCCCCn1c2c(c3cc(-c4cccc(C)c4)ccc31)CNCC2	Ratio IC50 [4]: 2
15.3%	56	20	137	16.8		CCCCCCCCn1c2c(c3cc(-c4cnc(N)nc4)ccc31)CN(C(C)C)CC2	
inactive		> 100				CCCCn1c2c(c3cc(-c4cnc(N)nc4)ccc31)CNCC2	
inactive						CCCCCCCCn1c2c(c3cc(-c4cnc(N)nc4)ccc31)CN(CC)CC2	
inactive	> 100	7.8	541	19	97.1	CCCCCCCCn1c2c(c3cc(-c4cccc(C)c4)ccc31)CN(C(N)=O)CC2	
inactive	> 100	17.9	24	15.8	98.7	CCCCCCCCn1c2c(c3cc(-c4cnc(N)nc4)ccc31)CN(C)CC2	
inactive	63	14				CCCCCCCCn1c2c(c3cc(-c4cnc(N)nc4)ccc31)CN(C(N)=O)CC2	
51.8%	28	4	29	15.6	98.6	CCCCCCCCn1c2c(c3cc(-c4ccc(S(C)(=O)=O)cc4)ccc31)CN(C(N)=O)CC2	IC50 [8]: 14.5 µM; solubility kinetic [9]: 1.6 µM (≈ 0.771 µg/mL)
inactive						CCCCCCCCn1c2c(c3cc(-c4cnc(N)nc4)ccc31)CN(C(=O)OCC)CC2	
						O=C(OCc1ccccc1)c1ccccc1 [BENZYL BENZOATE]	Activity [10]: 1148 kC/sec; Activity [11]: 76 kC/sec
2.4%	38	11.8	137	16.1	96.3	CCCCCCCCn1c2c(c3cc(-c4cnc(N)nc4)ccc31)CNCC2	solubility kinetic [9]: 6.3 µM (≈ 2.38 µg/mL)
		100				Cc1cccc(-c2ccc3[nH]c4c(c3c2)CNCC4)c1	
inactive		96				CCCCn1c2c(c3cc(-c4cccc(C)c4)ccc31)CNCC2	
inactive						CCCCCCCCn1c2c(c3cc(F)ccc31)CN(Cc1ccc(O)cc1)CC2	
< 5%	> 100	8.2	769	32	99	CCCCCCCCn1c2c(c3cc(-c4cccc(C)c4)ccc31)CN(Cc1ccccc1)CC2	
inactive						CC(C)=CCn1c2c(c3cc(-c4cccc(C)c4)ccc31)CN(Cc1ccc(O)cc1)CC2	
		83				Cc1cccc(-c2ccc3[nH]c4c(c3c2)CN(C)CC4)c1	
		> 250				CN1CCc2[nH]c3ccc(-c4ccc(S(C)(=O)=O)cc4)cc3c2C1	
inactive						CCCCCCCCn1c2c(c3cc(F)ccc31)CN(C)CC2	
1.1%						CCCCCCCCn1c2c(c3cc(-c4ccnc(F)c4)ccc31)CNCC2	
		> 250				CN1CCc2[nH]c3ccc(-c4cnc(N)nc4)cc3c2C1	
inactive						CCCCCCCCn1c2c(c3cc(-c4cnc(N)nc4)ccc31)CN(S(C)(=O)=O)CC2	
inactive		20			98.6	CCCCn1c2c(c3cc(-c4ccc(S(C)(=O)=O)cc4)ccc31)CNCC2	
66.4%	21	6.2	178	17.9	98.6	CCCCCCCCn1c2c(c3cc(-c4cccc(C)c4)ccc31)CN(C)CC2	solubility kinetic [9]: 3.1 µM (≈ 1.2 µg/mL)
12.8%	> 250	6	130.7	17	97.8	CCCCCCCCn1c2c(c3cc(-c4ccc(S(C)(=O)=O)cc4)ccc31)CN(C)CC2	Ratio IC50 [4]: > 40; solubility kinetic [9]: 3.1 µM (≈ 1.4 µg/mL)

Structure (SMILES)	inhibition [1]	IC50 [2] [µM]	IC50 [3] [µM]	Activity [5] [kC/sec]	Activity [6] [kC/sec]	Activity [7] [%]	other results
CCCCCCCCn1c2c(c3cc(-c4cccc(C)c4)ccc31)CN(C(C)C)CC2	2.4%	26	11.2	558	27	100	solubility kinetic [9]: 1.6 µM (≈ 0.667 µg/mL)
CCCCCCCCn1c2c(c3cc(-c4cccc(C)c4)ccc31)CN(C(=O)OCC)CC2	inactive						
